CSN inh: inhibitors of human CSN-mediated cullin deneddylation. 360,000 compounds, 0.38% hits. Q92905. inhibition, % at 12.5 µM. Purified CSN, SCF-Nedd8-OG deneddylation, fluorescence polarization;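 active means pattern-corrected inhibition above about 35%, with an unprinted fluorescence ratio check between 0.5 and 1.5, limit read from the data, passing the limit was not always enough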;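 further: 0% = enzyme with substrate and 100% = substrate without enzyme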
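Assay system: HEK293T-derived human Csn5 enzyme; quantity: 0.24 nM enzyme; medium: Tris/NaCl/DTT buffer, pH 7.5; also added: substrate SCFSkp2-Nedd8OG, 10 nM; doses: 12.5 µM compound; schedule: 90 min reaction at room temperature; signal: FP; read-out: % inhibition of substrate cleavage by Csn5; benchmarks: substrate-only high control, full reaction low control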
SENP1 FRET inh: SENP1 (human) catalytic domain inhibition | Q9P0U3 | 360,000 compounds, 0.21% hits | inhibition, % at 10 µM | recombinant SENP1 catalytic domain, CyPet-SUMO1-YPet FRET cleavage;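 active means inhibition at least 30% at 10 µM, raw YFP signal under a set limit, fluorescence ratio 0.5 to 1.5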;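 further: 0% = enzyme with DMSO and 100% = no enzyme wells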
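Test system: hSENP1 catalytic domain, recombinant; Amount: 20 pM final SENP1 enzyme; Medium: Tris pH 8 buffer plus EDTA, NaCl, BME, BSA, NP40, catalase; Schedule: 50 min enzyme reaction, room temperature, light-protected; Technique: FRET fluorescence in CFP and YFP emission channels; Controls: no-enzyme wells low, DMSO-plus-enzyme wells high control.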
UBC9 SUMO inh: inhibitors of human SUMOylation (UBC9) | P63279 | HTRF SUMOylation assay, SAE1/SAE2 + UBC9, in vitro | inhibition, % at 35 µM | 290,000 compounds, 0.36% hits | AID 2006; in the data active means inhibition above about 50%, passing the limit was not always enough
Target sequence (P63279 whole entry, looked up): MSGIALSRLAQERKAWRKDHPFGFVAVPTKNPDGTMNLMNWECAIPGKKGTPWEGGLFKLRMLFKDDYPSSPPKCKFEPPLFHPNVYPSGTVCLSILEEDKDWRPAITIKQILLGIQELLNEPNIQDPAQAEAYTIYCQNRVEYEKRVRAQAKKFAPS
HNF4A DNA FP: change in binding of human HNF4 alpha to DNA. HNF4a-FITC DNA binding, fluorescence polarization, 1 h. activity change, % at 10 µM. 360,000 compounds, 0.3% hits; in the data active means activity change above about 30%, passing the limit was not always enough
Rpn11 block: inhibitors of human proteasome Rpn11; O00487; human 26S proteasome, Ub4-pepOG fluorescence polarization; 20S core pre-blocked with epoxomicin; calls only at 20 µM; 360,000 compounds, 0.59% hits; AID 588493;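 active means inhibition at 20 µM, scaled to each plate's controls, above about 33%, limit read from the data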
Target sequence (O00487 whole entry, looked up): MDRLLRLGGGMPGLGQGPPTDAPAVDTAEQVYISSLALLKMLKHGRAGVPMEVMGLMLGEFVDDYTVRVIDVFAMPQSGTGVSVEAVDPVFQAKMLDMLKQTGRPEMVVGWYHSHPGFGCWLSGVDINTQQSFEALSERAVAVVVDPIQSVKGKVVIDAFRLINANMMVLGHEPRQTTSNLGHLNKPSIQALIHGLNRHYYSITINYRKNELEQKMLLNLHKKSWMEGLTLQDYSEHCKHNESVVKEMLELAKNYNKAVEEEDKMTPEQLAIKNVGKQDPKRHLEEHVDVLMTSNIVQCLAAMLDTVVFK
TPT1 inh: inhibitors of Candida albicans tRNA 2'-phosphotransferase TPT1. recombinant caTPT1, FP RNA substrate dephosphorylation. 300,000 compounds, 0.81% hits. inhibition, % at 5 µM;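 active means inhibition above the mean of all tested compounds plus 3 SD, set per screening campaign, cut at about 24% in these data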;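 further: plate controls were DMSO alone for no effect and ferristatin control at 100 nM for full effect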
HNF4A confirm: change in binding of human HNF4 alpha to DNA, retest. shares compounds with HNF4A DNA FP. activity change, % at 12.5 µM. 210 compounds, 99% hits. HNF4A-FITC DNA binding, fluorescence polarization, 1 h; call rule not given here
An asterisk follows results filed as active; i = inactive; . = no result given; + = active, no number. In the library only some 1.8% were active in any assay of this set; here they are far more common.

SMILES | CSN inh | SENP1 FRET inh | UBC9 SUMO inh | HNF4A DNA FP | Rpn11 block | TPT1 inh | HNF4A confirm
CN(C)c1ccc(C=NN2C(=O)CSC2=S)c(Cl)c1 | 60* | -34 | . | 87* | . | . | 88*
O=C(NCCO)c1cccc(-c2cnc3c(Nc4cccc(OC(F)(F)C(F)F)c4)nccn23)c1 | 0 | -11 | . | 6 | i | . | .
CC(C)NCC(O)COCCOc1ccc(C(C)(C)C)cc1 (stereo not given) | -4 | 1 | -12 | -2 | i | -1 | .
CC(NC(=O)c1ccc(S(=O)(=O)N(C)C)cc1)c1ccccc1 (stereo not given) | -6 | -1 | 18 | -1 | i | -4 | .
Cc1cc(C(=O)O)ccc1N=Cc1c(O)ccc2ccccc12 | 10 | -41 | 13 | 46* | i | 2 | 70*
COc1cc(/C=N/c2oc(C)c(C)c2C#N)cc(Br)c1O | 16 | 63 | 2 | 60* | . | 3 | 78*
CN(C)c1ccc(/C=N/NC(=O)c2cc(-c3ccc4c(c3)OCO4)n[nH]2)cc1 | 42* | -63 | 15 | 47* | . | -2 | 59*
CN(C)c1ccc(C=C2C=C(c3ccccc3)OC2=O)cc1 | 19 | 24 | . | 55* | i | . | 49*
CCOC(=O)C1(Cc2ccc(Cl)cc2)CCN(C(=O)C2CCCO2)CC1 (stereo not given) | -1 | -1 | 4 | -2 | i | -1 | .
CC(=O)Nc1cc(-c2cccc(C(=O)N(C)C)c2)cn2c(-c3cccc(C(F)(F)F)c3)cnc12 | -3 | -4 | . | 0 | i | . | .
CCCCCCCCC/C(=N\O)c1ccccn1 | 7 | 0 | 21 | 1 | i | -1 | .
Cc1ccc(/C=C2/Sc3ccc(C(=O)NCc4ccccn4)cc3NC2=O)cc1 | 61* | 5 | 30 | 72* | . | 21 | 58*
N#CCc1ccnc2ccccc12 | -2 | 3 | . | 7 | i | . | .
O=C1/C(=C/c2ccncc2)SC(=S)N1Nc1ccccc1 | 5 | 1 | -11 | -2 | i | -2 | .
O=c1c2cc(N3CCOCC3)ccc2[nH]c(=S)n1Cc1ccccc1Cl | 1 | -71 | 12 | 2 | i | 0 | .
COc1ccc(/C=N/NC(=O)c2ccccc2OC)cc1COc1ccccc1[N+](=O)[O-] | 101* | 3 | 28 | 83* | i | -3 | 60*
O=C(N/N=C\C=C\c1ccc(Br)cc1)c1ccc2c(c1)OCO2 | 49* | 0 | 16 | 50* | + | 0 | 62*
CCCCc1nc2ccc(S(=O)(=O)O)cc2[nH]1 | 1 | 2 | -4 | -1 | i | -3 | .
C#CCOCCOCCOCCNc1nc(N2CCN(C(=O)[C@H](CCCCN)n3cc(CN)nn3)CC2)nc(N2CCN(C(=O)[C@H](CCCCN)n3cc([C@@H](N)[C@H](C)CC)nn3)CC2)n1 | 99* | -1 | . | 96* | i | . | 99*
CCN(C(=O)COC(=O)/C(C#N)=C/c1ccc(N(C)C)cc1)C1CCS(=O)(=O)C1 (stereo not given) | 10 | -35 | . | 46* | i | . | 71*
O=C(O)c1ccc(N/N=C/c2ccc(-c3cccc(Cl)c3)o2)cc1 | 7 | -46 | 25 | 1 | i | 3 | .
C/C(=N\Nc1ccc([N+](=O)[O-])cc1)c1cccc(N)c1 | 3 | -26 | 17 | 12 | i | 13 | .
CN(/C=C/C(=C\C=[N+](C)c1ccccc1)OCCCS(=O)(=O)[O-])c1ccccc1 | 31 | -22 | 24 | 87* | . | 1 | 106*
Cc1nnc2c3ccccc3c(-c3ccc(O)cc3)nn12 | 4 | 1 | 9 | -2 | i | 3 | .
Nc1cc2c(cc1Cl)-c1ccc([N+](=O)[O-])cc1C2=NO | 19 | 90 | . | 51* | i | . | 52*
